pIC50: −log10 of the molar value. Calls of active or inactive are those of the source. The calls are words filed in the database; no cut-off is given here.
Key:
[1] = system: MIA PaCa-2; assay: Cytotoxicity against human MIAPaCa2 cells after 72 hrs by MTT assay; format: functional, cell-based; details: for pIC50: read-out: IC50
In short: (§1)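 Seeded at 5000–10000 cells/well, incubated at 37 °C in CO2 with compounds at a range of concentrations, controls included, in triplicate wells. After 72 h, MTT solution (5 mg/mL) added; absorbance read at 540 nm. % cytotoxicity = 100 × [1 − (X/R1)] versus control absorbance; IC50 by nonlinear regression. Values are means of at least two independent experiments, three determinations each.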

[2] = system: MCF7; assay: Cytotoxicity against human MCF7 cells after 72 hrs by MTT assay; format: functional, cell-based; details: for pIC50: read-out: IC50; in short: as §1
[3] = system: K562; assay: Cytotoxicity against human K562 cells after 72 hrs by MTT assay; format: functional, cell-based; details: for pIC50: read-out: IC50; in short: as §1
[4] = system: KB; assay: Cytotoxicity against human KB cells after 72 hrs by MTT assay; format: functional, cell-based; in short: as §1
[5] = system: SW-620; assay: Cytotoxicity against human SW620 cells after 72 hrs by MTT assay; format: functional, cell-based; details: for pIC50: read-out: IC50; in short: as §1
[6] = system: A549; assay: Cytotoxicity against human […] cells after 72 hrs by MTT assay; format: functional, cell-based; details: for pIC50: read-out: IC50; in short: as §1
[7] = system: DU-145; assay: Cytotoxicity against human DU145 cells after 72 hrs by MTT assay; format: functional, cell-based; details: for pIC50: read-out: IC50; in short: as §1
[8] = system: PA-1; assay: Cytotoxicity against human PA1 cells after 72 hrs by MTT assay; format: functional, cell-based; details: for pIC50: read-out: IC50; in short: as §1
[9] = Cytotoxicity against mouse NIH/3T3 cells after 72 hrs by MTT assay; format: cell-based, NIH3T3; details: for pIC50: read-out: IC50; in short: as §1
[10] = system: MDA-MB-231; assay: Induction of apoptosis in human MDA-MB-231 cells assessed as DNA fragmentation at 0.74 uM after 24 hrs; format: functional, cell-based
In short: (§2)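 Treated 24 h with 0.25–0.74 range. Then 1 × 10^5 cells trypsinized, PBS-washed (4 °C, pH 7.4), lysed 10 min on ice (10 mM Tris-HCl pH 7.4, 10 mM EDTA, 0.5% SDS). RNase A 1 h at 37 °C, then proteinase K 4 h at 50 °C. DNA ethanol/sodium acetate precipitated, run on 1.5% agarose with ethidium bromide, viewed under UV.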

[11] = system: MCF7; assay: Induction of apoptosis in human MCF7 cells assessed as DNA fragmentation at 0.25 uM after 24 hrs; format: functional, cell-based; in short: as §2
[12] = system: MDA-MB-231; assay: Induction of apoptosis in human MDA-MB-231 cells assessed as appearance of fragmented nuclei at 0.74 uM after 24 hrs by Hoechst staining; format: functional, cell-based
In short: (§3)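 1 × 10^4 cells grown on coverslips, treated 24 h, PBS-washed, fixed in 4% paraformaldehyde 15 min. Stained with Hoechst at 1.0 ug/ml for 15 min at 4 °C, washed, mounted, and examined by fluorescence microscopy; untreated cells as control.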

[13] = system: MDA-MB-231; assay: Induction of apoptosis in human MDA-MB-231 cells assessed as appearance of fragmented nuclei at 0.5 uM after 24 hrs by Hoechst staining; format: functional, cell-based; in short: as §3
[14] = system: MDA-MB-231; assay: Induction of apoptosis in human MDA-MB-231 cells assessed as DNA fragmentation at 0.25 uM after 24 hrs; format: functional, cell-based; in short: as §2
[15] = system: MCF7; assay: Induction of apoptosis in human MCF7 cells assessed as DNA fragmentation at 0.74 uM after 24 hrs; format: functional, cell-based; in short: as §2
[16] = system: MCF7; assay: Induction of apoptosis in human MCF7 cells assessed as appearance of fragmented nuclei at 0.5 uM after 24 hrs by Hoechst staining; format: functional, cell-based; in short: as §3
[17] = system: MCF7; assay: Induction of apoptosis in human MCF7 cells assessed as appearance of fragmented nuclei at 0.74 uM after 24 hrs by Hoechst staining; format: functional, cell-based; in short: as §3

COC(=O)[C@@H]1Cc2c([nH]c3ccccc23)[C@H](c2ccc(OC)cc2)N1c1nc(N2CCN(C)CC2)nc(N2CCN(C)CC2)n1
pIC50 ([1]; mia paca-2): 5.44
pIC50 ([2]; mcf7): 5.05
pIC50 ([3]; k562): 5.32
pIC50 ([4]; kb): 5.12
pIC50 ([5]; sw-620): 5.92
pIC50 ([6]; a549): 5.50
pIC50 ([7]; du-145): 4.99
pIC50 ([8]; pa-1): 5.56
pIC50 ([9]; nih3t3): 5.79

COC(=O)[C@H]1Cc2c([nH]c3ccccc23)[C@H](c2cc(OC)c(OC)c(OC)c2)N1c1nc(N2CCN(C)CC2)nc(N2CCN(C)CC2)n1 (relative stereo)
pIC50 ([1]; Homo sapiens, MIA PaCa-2, 72 h): 5.12
IC50 ([2]; mcf7): Not Active
pIC50 ([3]; Homo sapiens, K562, 72 h): 5.52
pIC50 ([4]; Homo sapiens, KB, 72 h): 5.61
pIC50 ([5]; Homo sapiens, SW-620, 72 h): 5.50
pIC50 ([6]; Homo sapiens, A549, 72 h): 5.25
pIC50 ([7]; Homo sapiens, DU-145, 72 h): 5.70
pIC50 ([8]; Homo sapiens, PA-1, 72 h): 5.56
pIC50 ([9]; Mus musculus, NIH3T3, 72 h): 5.66

COC(=O)[C@H]1Cc2c([nH]c3ccccc23)[C@@H](c2ccc(OC)cc2)N1c1nc(N2CCN(C)CC2)nc(N2CCN(C)CC2)n1
pIC50 ([1]; Homo sapiens, MIA PaCa-2, 72 h): 5.28
pIC50 ([2]; Homo sapiens, MCF7, 72 h): 4.91
pIC50 ([3]; Homo sapiens, K562, 72 h): 5.35
pIC50 ([4]; Homo sapiens, KB, 72 h): 5.74
pIC50 ([5]; Homo sapiens, SW-620, 72 h): 5.49
pIC50 ([6]; Homo sapiens, A549, 72 h): 4.94
pIC50 ([7]; Homo sapiens, DU-145, 72 h): 5.61
pIC50 ([8]; Homo sapiens, PA-1, 72 h): 5.48
pIC50 ([9]; Mus musculus, NIH3T3, 72 h): 5.28

COC(=O)[C@H]1Cc2c([nH]c3ccccc23)[C@H](c2ccc(C)cc2)N1c1nc(N2CCN(C)CC2)nc(N2CCN(C)CC2)n1
pIC50 ([1]; Homo sapiens, MIA PaCa-2, 72 h): 5.15
pIC50 ([2]; Homo sapiens, MCF7, 72 h): 5.23
pIC50 ([3]; Homo sapiens, K562, 72 h): 5.49
pIC50 ([4]; Homo sapiens, KB, 72 h): 5.73
pIC50 ([5]; Homo sapiens, SW-620, 72 h): 5.58
pIC50 ([6]; Homo sapiens, A549, 72 h): 5.63
pIC50 ([7]; Homo sapiens, DU-145, 72 h): 5.67
pIC50 ([8]; Homo sapiens, PA-1, 72 h): 5.16
pIC50 ([9]; Mus musculus, NIH3T3, 72 h): 5.67

COC(=O)[C@@H]1Cc2c([nH]c3ccccc23)[C@@H](c2ccc(OC)cc2)N1c1nc(N2CCN(C)CC2)nc(N2CCN(C)CC2)n1
Activity [10]: Active
Activity [11]: Active
Activity [12]: Active
Activity [13]: Active
Activity [14]: Active
Activity [15]: Active
Activity [16]: Active
Activity [17]: Active

COC(=O)[C@@H]1Cc2c([nH]c3ccccc23)[C@@H](c2ccc(C)cc2)N1c1nc(N2CCN(C)CC2)nc(N2CCN(C)CC2)n1 (racemic)
IC50 ([1]; mia paca-2): Not Active
IC50 ([2]; mcf7): Not Active
IC50 ([3]; k562): Not Active
pIC50 ([4]; Homo sapiens, KB, 72 h): 6.98
IC50 ([5]; sw-620): Not Active
IC50 ([6]; a549): Not Active
IC50 ([7]; du-145): Not Active
IC50 ([8]; pa-1): Not Active
IC50 ([9]; nih3t3): Not Active

COC(=O)[C@@H]1Cc2c([nH]c3ccccc23)[C@@H](c2ccc(OC)cc2)N1c1nc(N2CCN(C)CC2)nc(N2CCN(C)CC2)n1 (racemic)
pIC50 ([1]; mia paca-2): 5.20
pIC50 ([2]; mcf7): 4.91
IC50 ([3]; k562): Not Active
pIC50 ([4]; kb): 5.73
pIC50 ([5]; sw-620): 5.37
pIC50 ([6]; a549): 5.25
pIC50 ([7]; Homo sapiens, DU-145, 72 h): 4.98
pIC50 ([8]; Homo sapiens, PA-1, 72 h): 5.69
pIC50 ([9]; nih3t3): 5.32

COC(=O)[C@H]1Cc2c([nH]c3ccccc23)[C@H](c2ccc(Cl)cc2)N1c1nc(N2CCN(C)CC2)nc(N2CCN(C)CC2)n1 (racemic)
pIC50 ([1]; Homo sapiens, MIA PaCa-2, 72 h): 5.15
IC50 ([2]; mcf7): Not Active
pIC50 ([3]; Homo sapiens, K562, 72 h): 5.30
pIC50 ([4]; Homo sapiens, KB, 72 h): 5.70
pIC50 ([5]; Homo sapiens, SW-620, 72 h): 5.56
IC50 ([7]; du-145): Not Active
pIC50 ([8]; Homo sapiens, PA-1, 72 h): 5.19
pIC50 ([9]; Mus musculus, NIH3T3, 72 h): 5.65

COC(=O)[C@@H]1Cc2c([nH]c3ccccc23)[C@H](c2ccc(C(C)C)cc2)N1c1nc(N2CCN(C)CC2)nc(N2CCN(C)CC2)n1
pIC50 ([1]; Homo sapiens, MIA PaCa-2, 72 h): 5.74
pIC50 ([2]; Homo sapiens, MCF7, 72 h): 5.23
pIC50 ([3]; Homo sapiens, K562, 72 h): 5.19
pIC50 ([4]; Homo sapiens, KB, 72 h): 5.16
pIC50 ([5]; Homo sapiens, SW-620, 72 h): 5.71
pIC50 ([6]; Homo sapiens, A549, 72 h): 5.75
pIC50 ([7]; Homo sapiens, DU-145, 72 h): 5.54
pIC50 ([8]; Homo sapiens, PA-1, 72 h): 6.57
pIC50 ([9]; Mus musculus, NIH3T3, 72 h): 5.93
